The values that follow come from ChEMBL document CHEMBL1132157 (J Med Chem, 1999).

Structures are written as SMILES.

Assay [1] addresses T1, 5-hydroxytryptamine receptor 1D (Homo sapiens, UniProt P28221). Nature of the assay: Displacement of [3H]5-HT binding to cloned human 5-hydroxytryptamine 1D receptor stably expressed in CHO cells. In kind it is cell-based. An outline of the steps: (§1)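 Membranes from thawed CHO cells with human 5-HT1B or 5-HT1D, washed in 50 mM Tris-HCl pH 7.7, preincubated 10 min at 37 °C to remove endogenous 5-HT. Buffer holds 0.1% ascorbate, 10 μM pargyline and 4 mM CaCl2. Uses 2.0 nM [3H]5-HT, 30 min at 37 °C; 10 μM 5-HT defines nonspecific binding. Filtration; IC50 by nonlinear regression; duplicates, 2–5 occasions.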
For orientation: Displacement assays read how much labelled ligand stays bound in the presence of the test substance.

For assay [2], the target named is 5-hydroxytryptamine receptor 1B (Homo sapiens, UniProt P28222). Nature of the assay: Displacement of [3H]5-HT binding to cloned 5-hydroxytryptamine 1B receptor stably expressed in CHO cells. The class given is cell-based. An outline of the steps: as §1
Assay [3] can be described thus: Ratio of IC50 for human 5-HT1B to human 5-HT1D receptors.
The target of assay [4] is T1, 5-hydroxytryptamine receptor 1D. Briefly: Maximum stimulation of [35S]GTP-gamma-S, binding in CHO cells expressing human 5-HT-1d relative to 5-HT. The class given is functional, cell-based. In short, it runs like this:
(§2)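 Membranes from thawed CHO cells with human 5-HT1D, prepared in ice-cold 20 mM Hepes/EDTA at pH 7.4, spun at 40000g. Assay buffer: 100 mM NaCl, 10 mM MgCl2, 0.1% ascorbate, 10 μM pargyline. GDP 100 μM plus drug, 20 min at 30 °C, then ice 15 min. Then 100 pM [35S]GTPγS, 30 min at 30 °C, filtration. Emax is taken as % of maximal 5-HT response; duplicates, 2–5 occasions.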
On the technique in general: GTPγS resists hydrolysis and so accumulates on activated G proteins.

The target is the same in assay [5]. Briefly: Agonist-induced [35S]- GTPgammaS binding in CHO cells stably transfected with 5-hydroxytryptamine 1D receptor. In kind it is cell-based. In short, it runs like this: as §2

T1 sequence (P28221 whole entry): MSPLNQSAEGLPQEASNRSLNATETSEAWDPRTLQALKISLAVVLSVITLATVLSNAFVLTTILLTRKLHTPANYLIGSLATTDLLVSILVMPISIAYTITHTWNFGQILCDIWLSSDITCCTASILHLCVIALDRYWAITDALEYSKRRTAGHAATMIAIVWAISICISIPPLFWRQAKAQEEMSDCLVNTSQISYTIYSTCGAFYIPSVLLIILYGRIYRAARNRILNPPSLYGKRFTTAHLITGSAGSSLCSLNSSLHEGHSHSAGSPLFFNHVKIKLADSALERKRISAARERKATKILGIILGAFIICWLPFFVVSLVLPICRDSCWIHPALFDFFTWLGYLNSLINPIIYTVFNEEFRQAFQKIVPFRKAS
5-hydroxytryptamine receptor 1B, sequence (P28222 whole entry): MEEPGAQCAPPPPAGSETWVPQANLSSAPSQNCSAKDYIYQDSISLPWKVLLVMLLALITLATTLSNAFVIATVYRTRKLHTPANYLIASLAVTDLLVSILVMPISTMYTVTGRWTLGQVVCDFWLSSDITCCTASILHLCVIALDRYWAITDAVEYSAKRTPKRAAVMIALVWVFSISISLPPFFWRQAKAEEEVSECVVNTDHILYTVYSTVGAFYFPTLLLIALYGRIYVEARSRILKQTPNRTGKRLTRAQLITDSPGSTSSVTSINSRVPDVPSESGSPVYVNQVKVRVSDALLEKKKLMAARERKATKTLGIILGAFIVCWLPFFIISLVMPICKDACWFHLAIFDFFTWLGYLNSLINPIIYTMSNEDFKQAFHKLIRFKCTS

Turning to `OC[C@@H](NCC1CCN(CCCc2c[nH]c3ccc(-n4cnnc4)cc23)CC1)c1ccccc1`, the concentration for half-maximal inhibition (IC50) (in general, the concentration that inhibits the measured activity by half) is 3.4 nM in assay [1] and 34 nM in assay [2]. The Selectivity in assay [3] was found to be 10.
For `C=CCN(C)C1CCN(CCCc2c[nH]c3ccc(-n4cnnc4)cc23)CC1` the same measures were 20 nM, 320 nM and 16.
For `COC[C@H](NC1CCN(CCCc2c[nH]c3ccc(-n4cnnc4)cc23)CC1)c1ccc(F)cc1` the same measures were 1.4 nM, 89 nM and 64.
Consider `c1ccc(CNCC2CCN(CCCc3c[nH]c4ccc(-n5cnnc5)cc34)CC2)cc1`, for which the IC50 in assay [1] is 1.6 nM; in assay [2] it was 28 nM. Besides, in assay [4], the Efficacy was determined as 101%. For the same compound, the Selectivity in assay [3] came to 18. Besides, the concentration giving a half-maximal response (EC50) (usually the concentration giving half of the maximal effect) in assay [5] worked out at 5.6 nM.
In the same order, the values of `c1ccc2c(c1)CCC2NC1CCN(CCCc2c[nH]c3ccc(-n4cnnc4)cc23)CC1` (stereo not drawn) are 8.9 nM, 280 nM, 68%, 31 and 25 nM.
In the case of `c1ccc(C2CCCCN2C2CCN(CCCc3c[nH]c4ccc(-n5cnnc5)cc34)CC2)cc1` (stereo not drawn), the values for the IC50 in assay [1] and in assay [2] were 1.9 nM and 410 nM, respectively. This compound also displayed an Efficacy in assay [4] of 65%. In addition, the Selectivity in assay [3] stood at 220. In addition, in assay [5], the half-maximal effective concentration (EC50) came out at 4.7 nM.
`CNS(=O)(=O)Cc1ccc2[nH]cc(CCCN3CCC(N[C@H](C)c4ccccc4)CC3)c2c1`: the IC50 in assay [1] was found to be 43 nM; in assay [2] it was 260 nM. The Selectivity in assay [3] turned out to be 6.
Consider `Oc1nc2ccccc2n1C1CCN(CCCc2c[nH]c3ccc(-n4cnnc4)cc23)CC1`, for which the half-maximal inhibitory concentration (IC50) in assay [1] is 1.2 nM; in assay [2], 74 nM. In addition, the Efficacy in assay [4] came to 72%. Also, the Selectivity in assay [3] amounted to 62. Further, the EC50 in assay [5] was found to be 2.2 nM.
For the compound `C[C@@H](NCC1CCN(CCCc2c[nH]c3ccc(-n4cnnc4)cc23)CC1)c1ccccc1`, the concentration for half-maximal inhibition (IC50) in assay [1] is 1.4 nM; in assay [2], 14 nM. Also, the Selectivity in assay [3] is 10.
`O=C1N[C@@H](Cc2ccc3[nH]cc(CCCN4CCC(N[C@@H](CO)c5ccccc5)CC4)c3c2)CO1`: the concentration for half-maximal inhibition (IC50) in assay [1] stood at 6.3 nM; in assay [2], 460 nM. In assay [4], this compound had an Efficacy of 83%. The Selectivity in assay [3] stood at 73. In assay [5], this compound showed a half-maximal effective concentration (EC50) of 6 nM.
`CC(C)=CCN(C)C1CCN(CCCc2c[nH]c3ccc(-n4cnnc4)cc23)CC1`: the figures for the IC50 in assay [1] and in assay [2] were 0.5 nM and 41 nM, respectively. Moreover, the Efficacy in assay [4] came out at 115%. Moreover, the Selectivity in assay [3] amounted to 82. For the same compound, a half-maximal response in assay [5] (EC50) required 1.8 nM.
`CN(Cc1ccccc1)C1CCN(CCCc2c[nH]c3ccc(-n4cnnc4)cc23)CC1`: in assay [3], the Selectivity was determined as 67.
Consider `CC(=O)Nc1ccc(CNCC2CCN(CCCc3c[nH]c4ccc(-n5cnnc5)cc34)CC2)cc1`, for which the 50% inhibitory concentration (IC50) in assay [1] came out at 4.2 nM; in assay [2] it was 8.9 nM. Further, in assay [3], the Selectivity worked out at 2.1.
Take `OC[C@H](NC1CCN(CCCc2c[nH]c3ccc(-n4ccnc4)cc23)CC1)c1ccccc1`: the concentration for half-maximal inhibition (IC50) was determined as 0.7 nM in assay [1] and 100 nM in assay [2]. The compound also gave an Efficacy in assay [4] of 74%. Also, in assay [3], the Selectivity was 140. The 50% effective concentration (EC50) in assay [5] worked out at 0.8 nM.
`c1cc(CNC2CCN(CCCc3c[nH]c4ccc(-n5cnnc5)cc34)CC2)ccn1`: the half-maximal inhibitory concentration (IC50) in assay [1] was 24 nM; in assay [2] it was 140 nM. In assay [4], this compound had an Efficacy of 80%. The Selectivity in assay [3] worked out at 5.8. The EC50 in assay [5] came out at 13 nM.
`CN(Cc1ccccc1)CC1CCN(CCCc2c[nH]c3ccc(-n4cnnc4)cc23)CC1`: the IC50 in assay [1] is 0.9 nM; in assay [2], 27 nM. In assay [4], the Efficacy is 93%. Also, the Selectivity in assay [3] worked out at 30.
Regarding `CN(CC1CCN(CCCc2c[nH]c3ccc(-n4cnnc4)cc23)CC1)[C@@H](CO)c1ccccc1`, the results for the IC50 in assay [1] and in assay [2] were 6 nM and 85 nM, respectively. For the same compound, the Selectivity in assay [3] is 14.
Take `c1cc2[nH]cc(CCN3CCCC3)c2cc1-n1cnnc1`: in assay [3], the Selectivity was 9.
As for `OC[C@H](NCC1CCN(CCCc2c[nH]c3ccc(-n4cnnc4)cc23)CC1)c1ccccc1`, the IC50 in assay [1] turned out to be 5.9 nM; in assay [2] it was 79 nM. In assay [3], the Selectivity was 13.
In assay [4], `OC[C@H](NC1CCN(CCCc2c[nH]c3ccc(-n4cnnc4)cc23)CC1)c1ccccc1` came in with an Efficacy of 95%. Further, in assay [3], the Selectivity was 85. The compound further had an EC50 in assay [5] of 1.7 nM.
Turning to `CN(C(=O)Nc1ccccc1)C1CCN(CCCc2c[nH]c3ccc(-n4cnnc4)cc23)CC1`, the half-inhibitory concentration (IC50) in assay [1] came to 18 nM; in assay [2], 140 nM. Further, the Selectivity in assay [3] is 7.8.
In the same order, the values of `c1ccc(CNC2CCN(CCCc3c[nH]c4ccc(-n5cnnc5)cc34)CC2)nc1` are 14 nM, 76 nM and 5.4.
`CN(CC1CCN(CCCc2c[nH]c3ccc(-n4cnnc4)cc23)CC1)C(=O)Nc1ccccc1`: the figures for the 50% inhibitory concentration (IC50) in assay [1] and in assay [2] were 5.9 nM and 6.2 nM, respectively. In assay [3], the Selectivity stood at 1.1.
In the same order, the values of `CN(Cc1ccco1)C1CCN(CCCc2c[nH]c3ccc(-n4cnnc4)cc23)CC1` are 9.3 nM, 89 nM and 9.6.
In the same order, the values of `CC(=O)Nc1ccc([C@@H](C)NCC2CCN(CCCc3c[nH]c4ccc(-n5cnnc5)cc34)CC2)cc1` are 1.5 nM, 8.9 nM and 5.9.
For `CN(C)C[C@H](NC1CCN(CCCc2c[nH]c3ccc(-n4cnnc4)cc23)CC1)c1ccccc1` the same measures were 1.5 nM, 13 nM and 8.7.
As for `CN(C1CCN(CCCc2c[nH]c3ccc(-n4cnnc4)cc23)CC1)S(=O)(=O)c1ccccc1`, the half-maximal inhibitory concentration (IC50) in assay [1] is 1.5 nM; in assay [2], 10 nM. In assay [3], the Selectivity was determined as 6.7.
In the same order, the values of `c1cncc(CNC2CCN(CCCc3c[nH]c4ccc(-n5cnnc5)cc34)CC2)c1` are 35 nM, 140 nM and 4.
In the same order, the values of `CN(Cc1ccc(S(C)(=O)=O)cc1)CC1CCN(CCCc2c[nH]c3ccc(-n4cnnc4)cc23)CC1` are 8.1 nM, 66 nM and 8.1.
For `CC(=O)Nc1ccc(CCNC2CCN(CCCc3c[nH]c4ccc(-n5cnnc5)cc34)CC2)cc1` the same measures were 12 nM, 170 nM and 14.
For the compound `CN(CC1CC1)C1CCN(CCCc2c[nH]c3ccc(-n4cnnc4)cc23)CC1`, the results for the IC50 in assay [1] and in assay [2] were 22 nM and 260 nM, respectively. The Selectivity in assay [3] was found to be 12.
In turn, `C[C@@H](NC1CCN(CCCc2c[nH]c3ccc(-n4cnnc4)cc23)CC1)c1ccccc1` returned a half-inhibitory concentration (IC50) in assay [1] of 0.4 nM. The same compound showed an Efficacy in assay [4] of 90%. Further, in assay [3], the Selectivity is 88. In assay [5], this compound registered an EC50 of 13 nM.
For the compound `CC(=O)Nc1ccc(CCN(C)C2CCN(CCCc3c[nH]c4ccc(-n5cnnc5)cc34)CC2)cc1`, the figures for the IC50 in assay [1] and in assay [2] were 5.7 nM and 66 nM, respectively. In addition, in assay [3], the Selectivity stood at 12.
In the same order, the values of `O[C@H]1Cc2ccccc2C1NC1CCN(CCCc2c[nH]c3ccc(-n4cnnc4)cc23)CC1` (stereo partly drawn) are 37 nM, 300 nM and 8.1.
For `NC1CCN(CCCc2c[nH]c3ccc(-n4cnnc4)cc23)CC1` the same measures were 12 nM, 63 nM and 5.3.
For `O=C(c1ccc(F)cc1)C1CCN(CCn2c(=O)[nH]c3ccccc3c2=O)CC1` [KETANSERIN] the same measures were 270 nM, more than 10000 nM and more than 37.
As to `c1ccc(NCC2CCN(CCCc3c[nH]c4ccc(-n5cnnc5)cc34)CC2)nc1`, the IC50 in assay [1] was determined as 1.7 nM; in assay [2] it was 3.3 nM. In addition, the Selectivity in assay [3] came out at 1.9.
In the same order, the values of `C[C@H](NCC1CCN(CCCc2c[nH]c3ccc(-n4cnnc4)cc23)CC1)c1ccccc1` are 4.4 nM, 58 nM and 13.
For `CC(=O)Nc1ccc(C(=O)N(C)CC2CCN(CCCc3c[nH]c4ccc(-n5cnnc5)cc34)CC2)cc1` the same measures were 17 nM, 40 nM and 2.4.
In the same order, the values of `CC(=O)Nc1ccc(CN(C)C2CCN(CCCc3c[nH]c4ccc(-n5cnnc5)cc34)CC2)cc1` are 19 nM, 100 nM and 5.3.
On to `CC(C)=CCCN(C)C1CCN(CCCc2c[nH]c3ccc(-n4cnnc4)cc23)CC1`, for which the IC50 in assay [1] came to 2.6 nM; in assay [2], 24 nM. The Selectivity in assay [3] worked out at 9.2.
For `CN(Cc1ccc(S(C)(=O)=O)cc1)C1CCN(CCCc2c[nH]c3ccc(-n4cnnc4)cc23)CC1` the same measures were 18 nM, 140 nM and 7.8.
Regarding `CN(CC1CCN(CCCc2c[nH]c3ccc(-n4cnnc4)cc23)CC1)S(=O)(=O)c1ccccc1`, the 50% inhibitory concentration (IC50) in assay [1] stood at 1.6 nM; in assay [2] it was 18 nM. Moreover, the Selectivity in assay [3] came out at 11.
